# This is a sample that favours compounds with a hit; in the whole collection about 1.8% have one here.
# PABP FP inh = PABP poly(A) RNA binding inhibitors, primary screen, biochemical, fluorescence polarization, uHTS; actives 1% (n = 290,000); calls only at 35 µM; Polyadenylate-binding protein 1 (Homo sapiens), P11940;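 note: calls also rest on retests at 20 µM and on dose response follow-up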
# MT1-MMP act inh = blockers of MT1-MMP proenzyme processing, primary screen, HT1080 RFP-PRO-GFP cells, GFP/RFP fluorescence; GFP/RFP ratio change, % at 20 µM; Matrix metalloproteinase-14 (Homo sapiens), P50281; actives 0.061% (n = 360,000); GFP/RFP ratio fluorescence, overnight; percent of plate control window, DMSO zero; AID 651647, 2012;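 active = GFP/RFP ratio change of at least 30% with cell ATP level not reduced by more than half and red fluorescence within 50% of control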
#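 Assay system – RFP-PRO-GFP reporter HT1080 cells · Compound dosing – single dose of 20 µM compound, 1% DMSO final · Incubation – overnight compound exposure at 37 °C · Measure – GFP/RFP fluorescence ratio · Benchmarks – DMSO wells and RFP-L50D-GFP cells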
# eIF4H FP inh = human eIF4H binding inhibitors, primary screen, translation initiation inhibitor project, biochemical, uHTS, fluorescence polarization; Eukaryotic translation initiation factor 4H (Homo sapiens), Q15056; eIF4H fluorescence polarization binding assay; inhibition, % at 35 µM; actives 0.94% (n = 290,000); AID 2012, 2009;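 note: calls also rest on retests at 20 µM and on dose response follow-up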
# PABP1 MLLE inh = inhibitors of PABP1 MLLE–PAM2 peptide binding, primary screen, biochemical, fluorescence polarization, FITC-PAM2, GST-MLLE; Polyadenylate-binding protein 1 (Homo sapiens), P11940; inhibition, % at 20 µM; actives 0.36% (n = 360,000); in the data active = inhibition above about 35%, passing the limit was not always enough;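 note: plate controls were DMSO wells with GST-MLLE for no effect and wells lacking GST-MLLE protein for full effect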
# SKN-1 inh = suppressors of acrylamide-induced Pgst-4::GFP reporter in worms, primary screen, SKN-1 inhibitor project, whole organism, uHTS, GFP/RFP fluorescence ratio, strain VP596; C. elegans VP596 Pgst-4::GFP/RFP ratio, 24 h; inhibition, % at 21.8 µM; actives 0.49% (n = 360,000); AID 624304, 2012;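 active = interference check ratio from 0.5 to 1.5 plus GFP to RFP signal ratio inhibition reaching or exceeding a fixed threshold, cut at about 30% in these data, passing the limit was not always enough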
# Numbers without * were called inactive; i = inactive; ? = inconclusive; nt = not tested or not shown; + = active, no number. Unless noted, the rule behind the calls is not given here.
SMILES,PABP FP inh,MT1-MMP act inh,eIF4H FP inh,PABP1 MLLE inh,SKN-1 inh
CCNS(=O)(=O)c1ccc(NC(=S)N2CCc3ccccc32)cc1,i,-2,-10,-58,9
O=C(NC1CCCCC1)C(c1ccnc2ccccc12)N1CCc2ccccc2C1 (stereo unspecified),nt,-1,nt,24,-13
O/N=C(\Cn1ccnc1)c1ccccc1,nt,-2,nt,6,7
Nc1cc2c(cc1Cl)-c1ccccc1C2,nt,-5,nt,-8,49*
CCOC(=O)C1CCN(C(=O)NS(=O)(=O)c2ccc(C)cc2)CC1,+,-1,3.0*,3,-2
O=C(CCCOc1ccccc1)N1CCN(c2ccc(F)cc2)CC1,i,10,6,-1,7
CS(=O)(=O)N1CCc2ccc(NC(=O)C3CCCO3)cc2C1 (stereo unspecified),i,1,-4,12,-4
O=C(O)CSC1CC(=O)N(c2ccc(Cl)c(Cl)c2)C1=O (stereo unspecified),i,-5,-8,41*,4
CCOC(=O)c1cc(-c2ccc(OC)cc2)nc2c1c(C)nn2CCC(N)=S,i,3,-4,35*,5
COc1ccc(Nc2nnc(SCC(=O)/C=C3/N(C)c4ccccc4C3(C)C)s2)cc1,i,3,9,-41,37*
CCOC(=O)c1c2ccc(OCC(=O)NN)cc2n2ccccc12,i,-6,10,58*,-16
O=C(NC1=NCCS1)c1ccccc1,i,-1,-11,3,2
O=[N+]([O-])c1ccc(-c2nc(=S)c3c(o2)CCCC3)cc1,i,-23,-6,45*,18
c1cncc(-c2nnc(SCc3nc4ccccc4[nH]3)o2)c1,i,3,-1,-23,3
O=C(NCCc1cccc(C(F)(F)F)c1)C1CCC(=O)N(C2CC2)C1 (stereo unspecified),i,4,-8,4,7
CCOC(=O)c1c(-c2ccc(C)o2)csc1NC(=O)CSc1nncs1,i,1,28,38,7
Cc1ccccc1NC(=O)CN1C(=O)S/C(=C\c2cccn2-c2cccc(C(=O)O)c2)C1=O,+,2,81*,6,-4
O=C(Nc1ccnn1C1CCN(Cc2ccc(CO)o2)CC1)c1ccc2c(c1)OCO2,i,0,-3,0,3
CCc1cc(=O)oc2cc(C)c(CN3CCCC(C)C3)c(O)c12 (stereo unspecified),+,-4,63*,5,-17
CCn1c(CSc2nc3ccccc3s2)nnc1SCC(=O)c1ccc(O)c(O)c1,+,5,52*,-57,13
COC(=O)c1ccc(/C=C(\C#N)c2nc3ccccc3s2)cc1,+,-64,?,-12,11
N=c1c(C(=O)NCc2ccco2)cc2c(=O)n3ccccc3nc2n1Cc1ccccc1,+,0,77*,-19,21
COC(=O)c1cc2sccc2n1Cc1ccc(C)cc1,i,-8,-12,4,38*
CCc1nnc(NC(=O)CSCc2cc(=O)n3ccsc3n2)s1,i,-1,0,-16,14
CCCCc1cc(=O)oc2cc(C)c(CN3CCCC3)c(O)c12,+,-12,60*,-38,-4
O=[N+]([O-])c1ccc(S(=O)(=O)Nc2nc(-c3ccccc3)cs2)cc1,i,10,0,22,14
COc1ccccc1CNC(=O)COC(=O)c1cc(C)nc2ccccc12,nt,2,nt,7,2
CCOC(=O)[C@@H]1[C@H]2COc3ccccc3[C@H]2N2C(=O)N(c3ccccc3)C(=O)[C@]12C,i,-2,2,2,12
O=C(O)C(O)c1ccccc1 (stereo unspecified),i,2,-8,-7,5
